In the library only some 1.8% were active in any assay of this set; here they are far more common.
CHRM5 antagonist: blocks acetylcholine activation of human M5 receptor; AID 624040; P08912; actives 0.59% (n = 360,000); CHO-hM5 cells, Fluo-8 calcium fluorescence, ACh EC80; inhibition, % at 3 µM;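 active = inhibition above a per-plate cutoff, the mean of that plate's test compounds plus 3 SD, cut at about 27% in these data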;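 also: 0% = acetylcholine EC80 with DMSO and 100% = DMSO without agonist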
Target sequence (P08912 whole entry, looked up): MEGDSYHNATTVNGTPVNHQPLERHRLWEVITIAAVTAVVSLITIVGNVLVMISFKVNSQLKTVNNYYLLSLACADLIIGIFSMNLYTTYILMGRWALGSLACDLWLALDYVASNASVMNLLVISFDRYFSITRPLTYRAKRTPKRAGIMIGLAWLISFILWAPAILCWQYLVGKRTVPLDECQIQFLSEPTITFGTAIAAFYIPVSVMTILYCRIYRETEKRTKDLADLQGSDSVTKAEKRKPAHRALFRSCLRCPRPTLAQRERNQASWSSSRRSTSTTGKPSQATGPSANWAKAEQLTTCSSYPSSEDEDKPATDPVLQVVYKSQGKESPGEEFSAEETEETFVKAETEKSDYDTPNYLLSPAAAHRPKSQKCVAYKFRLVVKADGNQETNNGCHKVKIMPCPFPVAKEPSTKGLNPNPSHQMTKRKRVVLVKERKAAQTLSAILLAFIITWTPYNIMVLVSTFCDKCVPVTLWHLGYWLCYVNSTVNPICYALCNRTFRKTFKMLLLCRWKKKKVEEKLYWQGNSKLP
CHRM4 PAM: positive allosteric modulators of human muscarinic M4 receptor. activation, % at 3 µM. P08173. AID 624126. CHO-K1 hM4/Gqi5, Fluo-8 calcium fluorescence, ACh EC20; 0% = ACh EC20, 100% = maximal ACh. actives 0.4% (n = 360,000);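 active = activation above its plate's cutoff, the mean activation of sample wells plus 3 SD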
CHRM4 antagonist: antagonists of human muscarinic M4 receptor (CHRM4). P08173. CHO-hM4 cells, ACh EC80, Fluo-8 calcium fluorescence. inhibition, % at 3 µM. actives 0.73% (n = 360,000). AID 624125;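 active = inhibition above its plate's cutoff, the mean inhibition of sample wells plus 3 SD, cut at about 27% in these data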;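 also: 0% = acetylcholine EC80 with DMSO and 100% = DMSO without agonist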
M5 PAM: CHRM5 positive allosteric modulation. CHO-K1 hM5, Fluo-8 calcium, ACh EC20 PAM; 0% = ACh EC20, 100% = ACh EC100. activation, % at 3 µM. actives 0.3% (n = 360,000). AID 624038;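 active = activation above the run cutoff, the mean activation of all test compounds plus 3 SD, cut at about 18% in these data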
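system = human M5 receptor in CHO-K1 cells | compound = one concentration, 3 µM final (nominal) | schedule = Post-acetylcholine fluorescence recording 140 s | signal = Fluo-8 calcium dye fluorescence, kinetic read | benchmarks = low control EC20 acetylcholine (0%), high control EC100 acetylcholine (100%) | repeats = singlicate, one well per test compound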
M4 ag: CHRM4 agonism in calcium assay. P08173. CHO-K1 hM4/Gqi5, Fluo-8 calcium fluorescence; vehicle 0%, full acetylcholine response 100%. activation, % at 3 µM. actives 0.14% (n = 360,000);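 active = activation above the run mean over all test wells plus 3 SD, cut at about 32% in these data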;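 also: peak over basal fluorescence ratio per well then scaled between controls; 0% = DMSO wells and 100% = acetylcholine at EC100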
CHRM5 agonist: agonists of human muscarinic M5 receptor (CHRM5) | CHO-K1 hM5 cells, Fluo-8 calcium fluorescence; 0% DMSO wells, 100% maximal acetylcholine response | activation, % at 3 µM | actives 0.19% (n = 360,000) | AID 624037;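 active = activation above the run's mean over test compounds plus 3 SD, cut at about 23% in these data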;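 also: signal is peak over basal fluorescence ratio across the kinetic read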
* marks the source's active call; other numbers are inactive results.

SMILES	CHRM5 antagonist	CHRM4 PAM	CHRM4 antagonist	M5 PAM	M4 ag	CHRM5 agonist
Cc1c(OCC(=O)N2CCC(C(=O)NCCCC(=O)O)CC2)ccc2c1oc(=O)c1ccccc12	-4	6	-7	3	5	0
O=C(CN1CCOCC1)N1c2ccccc2Sc2ccc(Cl)cc21	8	-8	15	-9	0	-3
Cc1cc(CN(C)C(=O)c2cc(COc3ccc4ncccc4c3)on2)on1	14	-24	19	-21	12	8
CN1CCN(CC/C=C2/c3ccccc3Sc3ccc(S(=O)(=O)N(C)C)cc32)CC1	-2	-6	-3	-9	7	0
CCCCCC[n+]1c(-c2ccc(Cl)cc2Cl)csc1Nc1ccccc1	-4	1	-10	-3	0	0
CCc1nc2c(OCCOc3ccc(F)cc3)cccn2c1N(C)C(=O)C(C)C	1	1	0	0	1	-2
O=C(Nc1cccc(C(F)(F)F)c1)N1CCC(c2nc(-c3ccc(F)cc3)no2)CC1	39*	-18	51*	-23	16	-2
COCCn1cnc2c1c(=O)n(CC(=O)Nc1cc(C)on1)c(=O)n2Cc1ccccc1	-1	24*	4	-3	1	-5
NC(=O)Cn1nnc(-c2ccccc2NC(=O)c2cnccn2)n1	22	3	-5	35*	0	-2
O=C(COC(=O)CCNS(=O)(=O)c1ccccc1)NC1CC1	4	10	5	3	2	0
CCOc1cc(/C=C2\CN(C)C/C(=C\c3ccc(O)c(OCC)c3)C2=O)ccc1O	3	-2	-8	-4	11	0
Cc1ccc(-c2nn(-c3ccccc3)cc2/C=N/NC(=O)c2ccc(Br)o2)cc1	5	-2	4	0	4	-2
COCCN1CCC(CNCc2c(C(=O)N3CCCCC3)nc3c(C)cccn23)C1 (stereo not drawn)	-3	0	-5	23*	1	6
CCOc1cccc(C2C(C(=O)c3cccs3)=C(O)C(=O)N2Cc2cccnc2)c1 (stereo not drawn)	18	11	-2	29*	1	7
Cc1cccc(S(=O)(=O)NC(=O)C2(C)CCN2C(=O)c2cccc(F)c2)c1 (stereo not drawn)	5	0	3	-3	0	0
CN(C)S(=O)(=O)N1C(=O)c2ccccc2C1=O	2	4	2	-2	1	-4
CCOC(=O)[C@]12CCC=C1N(Cc1ccccc1)C(=O)[C@H](CC(=O)NCCCN1CCCC1=O)C2	2	5	-4	-7	1	1
COc1cc(/C=C2\SC(N)=NC2=O)cc(Br)c1O	-7	-7	-1	-10	7	24*
O=C1CC(=C(c2ccccc2)c2ccccc2)C(=O)N1CCN1CCN(c2cccc(Cl)c2)CC1	-2	9	17	-1	1	-1
CCCn1cc(CN2CCCC(C(=O)c3cccc(OC(C)C)c3)C2)c(C)n1 (stereo not drawn)	15	-10	6	-6	3	-9
CC1(Cc2ccccc2OC(F)(F)F)C(=O)Nc2ccc(-c3ccsc3)cc21 (stereo not drawn)	-6	2	-4	-2	-1	-2
C/C=C\C(=O)Nc1cccc(C2=NOC3(C2)C[C@@H](C(N)=O)N(C(=O)c2ccc(Cl)cc2)C3)c1 (stereo partly drawn)	1	7	-6	19*	1	-2
CC(C)Cn1c(N)c(C(=O)COC(=O)Cc2cccs2)c(=O)n(C)c1=O	32*	-6	19	-10	14	6
Cc1ccc(NC(=O)COC(=O)CCC(=O)c2cccs2)cc1S(=O)(=O)N1CCOCC1	-3	20	32*	9	12	-1
CCOC(=O)c1[nH]c2ccc(OC)cc2c1C	32*	20	1	-3	3	1
SMILES	CHRM5 antagonist	CHRM4 PAM	CHRM4 antagonist	M5 PAM	M4 ag	CHRM5 agonist
C[C@@H]1CN([C@@H](C)CO)C(=O)CCCn2cc(nn2)CO[C@H]1CN(C)S(=O)(=O)c1ccccc1F	11	2	-7	0	0	1
Cc1ccccc1-c1nc(CSc2nc3c(c(=O)[nH]2)CCC3)c(C)o1	-4	8	-7	9	-2	3
CCN(CC)CCNc1nc2c(c(=O)[nH]c(=O)n2C)n1CC(O)COc1ccc(Cl)cc1Cl (stereo not drawn)	4	-6	11	3	0	-6
CN1CCN(S(=O)(=O)c2ccc(NC(=O)Nc3cccc(Cl)c3)cc2)CC1	12	-8	29*	-3	13	3
COc1ccc(CCNC(=O)c2sc(=S)n(C)c2N)cc1	9	-7	4	-13	6	2
O=C(NC(=S)Nc1ccc(CN2CCCCC2)cc1)c1cccc(OCc2ccccc2)c1	48*	-27	39*	-33	7	-17
O=C1CCC(c2ccccc2)(C2CCN(Cc3ccccc3)CC2)C(=O)N1 (stereo not drawn)	99*	-18	99*	-18	1	-1
O=C(CCl)N(c1ccc(Cl)cc1)c1c[nH]c2ccccc12	6	5	35*	5	8	8
COc1ccc(CC(C)Nc2cccc(SC)c2)cc1 (stereo not drawn)	3	-4	0	-4	-2	-4
Cc1snc(SCc2ccc(F)cc2)c1C#N	-4	18*	-11	2	-1	-3
Cc1oc2c(CN3CCCC3)c(O)ccc2c(=O)c1-c1ccc(Cl)cc1	-1	-19	70*	-1	2	-1
Cc1ccccc1NC(=O)NC1CCCc2ccccc21 (stereo not drawn)	1	0	2	-1	0	-7
CN1CCC(N(C)CC(O)c2ccccc2)CC1 (stereo not drawn)	4	1	-3	4	1	1
CC(=O)c1cccc(NC(=O)c2ccccc2OCc2ccc(F)cc2)c1	32*	-8	-1	-10	4	-5
Cc1cc(N2C(=O)C(=O)/C(=C(/O)c3ccc(F)cc3)C2c2ccc(F)cc2)no1 (stereo not drawn)	-12	12	2	21*	0	0
COc1ccc(OC)c(S(=O)(=O)N2CCCCCC2)c1	-7	10	6	8	0	-5
CC(C)Cc1nnc(NS(=O)(=O)c2ccc(Cl)cc2)s1	-1	16*	-19	-2	1	-1
O=C1Nc2ccc(Cl)cc2C(C#CC2CC2)(C(F)(F)F)O1 (stereo not drawn)	4	-15	32*	-11	-2	-2
COc1ccc(CN2CCN(C(=O)CC(C)C)CC2)c2ccccc12	-6	3	-6	42*	1	-4
c1ccc2c(c1)ncn2CCN1CCCCC1	-11	0	-11	20*	0	-6
